Most compounds without a hit are left out; they make up all but 2.7% or so of the library.
NR2E3 ag-1: activates human photoreceptor nuclear receptor NR2E3. Q9Y5X4. GST-NR2E3/biotin-RetCOR TR-FRET, 1536-well. inhibition of corepressor binding, % at 4.78 µM. actives 0.12% (n = 320,000);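 active means percent inhibition above the cutoff of mean plus 3 SD of all tested compounds, set per screening campaign, cut at about 20% in these data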
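System: GST-tagged NR2E3 plus biotinylated RetCOR corepressor; Amount: 1.35 nM GST-tagged NR2E3 final; Dosing: single nominal compound dose of 4.8 µM; Schedule: 5 h incubation at 4 °C; Technique: TR-FRET with europium anti-GST and streptavidin-D2, 340 nm excitation; Controls: biotin wells as high control, 0.6% DMSO wells as low control.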
NR1D1 modulator: Rev-erb alpha (human) modulation. Rev-erbα–FITC-DNA binding, fluorescence polarization, 90 min. activity, % at 10 µM. actives 0.79% (n = 370,000);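 active means activity above about 14%, limit read from the data; passing the limit was not always enough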
Target sequence (P20393 whole entry, looked up): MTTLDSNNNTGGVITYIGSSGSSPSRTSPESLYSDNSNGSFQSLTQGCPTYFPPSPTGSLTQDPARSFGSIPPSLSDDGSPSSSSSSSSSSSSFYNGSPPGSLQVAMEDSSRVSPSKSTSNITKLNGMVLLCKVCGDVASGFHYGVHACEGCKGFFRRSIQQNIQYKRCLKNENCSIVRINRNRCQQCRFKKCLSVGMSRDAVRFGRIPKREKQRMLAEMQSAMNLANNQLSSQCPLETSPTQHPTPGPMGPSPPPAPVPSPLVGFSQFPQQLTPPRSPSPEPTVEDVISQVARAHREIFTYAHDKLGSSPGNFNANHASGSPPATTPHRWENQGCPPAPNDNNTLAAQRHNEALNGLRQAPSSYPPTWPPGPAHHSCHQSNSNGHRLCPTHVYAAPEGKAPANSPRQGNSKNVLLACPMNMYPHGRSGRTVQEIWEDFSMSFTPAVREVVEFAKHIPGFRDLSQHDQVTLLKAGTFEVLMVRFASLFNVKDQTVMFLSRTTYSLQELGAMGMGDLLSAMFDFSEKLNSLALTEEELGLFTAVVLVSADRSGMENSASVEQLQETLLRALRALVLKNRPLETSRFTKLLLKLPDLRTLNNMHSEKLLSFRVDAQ
PG9 binder: PG9 antibody binding by small molecule; TR-FRET gp120-PG9 antibody binding; inhibition, % at 6.7 µM; actives 0.43% (n = 360,000); AID 624416; in the data active means inhibition above about 8.5%
NR2E3 ag-2: agonists of human NR2E3 nuclear receptor | CHO-S Gal4-NCOR/VP16-NR2E3 two-hybrid, luciferase | inhibition of corepressor binding, % at 3.98 µM | actives 0.35% (n = 360,000) | AID 602229;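 active means inhibition above the mean of all tested compounds plus 3 SD, cut at about 70% in these data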;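 further: higher means lower luciferase signal from less NR2E3 corepressor binding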
MC4R antagonist: human MC4R antagonism in cAMP assay. MC4R-expressing cells, MTII-stimulated cAMP, LANCE TR-FRET. inhibition, % at 6.5 µM. actives 0.48% (n = 360,000). AID 540295;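 active means inhibition above its plate's cutoff, the mean of tested wells on that plate plus 3 SD, cut at about 29% in these data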
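System: U2OS-MC4R stable cell line; Technique: Eu-cAMP/anti-cAMP TR-FRET, emission 671 nm; Repeats: single well per compound; Also added: Melanotan II; Dosing: one concentration, 6.5 µM nominal; Schedule: 30-min compound, 1-h challenge, 1-h detection, room temperature.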
MC4R barr agon: activates human MC4R beta-arrestin recruitment. P32245. U2OS MC4R beta-arrestin complementation, luminescence; percent of melanotan II response, DMSO zero. activation, % at 8.9 µM. actives 0.98% (n = 360,000). AID 540308;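 active means activation above a per-plate cutoff, the mean activation of sample wells on that plate plus 3 SD, cut at about 8% in these data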
A number is an active result; – = inactive; · = no result shown.

SMILES	NR2E3 ag-1	NR1D1 modulator	PG9 binder	NR2E3 ag-2	MC4R antagonist	MC4R barr agon
COc1cccc(-c2noc(-c3ccc(Cl)nc3)n2)c1	–	–	–	–	–	8.7
Cc1nn(Cc2ccc(Cl)cc2)c(=O)n1N(C)c1ncc(C(F)(F)F)cc1Cl	–	–	–	–	–	9.2
COc1ccc(-c2cc(CCCC(=O)NCCc3ccc(OC)cc3OC)no2)cc1	–	–	–	–	–	–
CCC(C)(C)c1ccc(Oc2cccc(C(=O)O)c2)cc1	–	–	–	–	–	–
Cc1ccc(Nc2nc3c(c(=O)[nH]c(=O)n3C)n2Cc2ccc(F)cc2)cc1	–	–	–	–	–	8.9
Cc1ccc2c(c1)c1c(n2CC(O)CNC2CCCCC2)CCCC1 (centres undefined)	–	–	–	–	–	9.0
COc1ccccc1N1CCN(CCCN2C(=O)C3CCCCN3C2=O)CC1 (centres undefined)	·	–	–	–	–	–
CC1CCCCC1NCC(=O)Nc1ccccc1-c1ccccc1 (centres undefined)	–	–	–	–	–	9.5
COc1cc(C=O)c(Br)cc1OCC(=O)NCCc1ccccc1	–	–	–	–	–	–
O=C(CSc1nc2cc(Cl)ccc2o1)Nc1ccc(N2CCOCC2)cc1	–	–	·	–	–	19
CC1CCN(S(=O)(=O)c2ccc3c(c2)C(=NO)c2cc(S(=O)(=O)N4CCC(C)CC4)ccc2-3)CC1	–	–	–	–	–	34
Cc1nc2ccccc2nc(C)c1=NOCc1cccc(Cl)c1	–	–	–	–	–	–
Cc1ccccc1CSCc1ccc(C(=O)NCCCN2CCOCC2)o1	–	–	–	–	–	–
NC(=O)c1nsc(C(=O)N(Cc2ccccc2F)C(C(=O)NCC2CCCO2)c2ccc(F)cc2)c1N (centres undefined)	–	–	–	–	–	–
Cn1c(N)c(C(=O)COC(=O)C2(c3ccc(F)cc3)CCCC2)c(=O)n(C)c1=O	–	–	–	–	–	–
CN(C)CCn1c2ccccc2c2nc3ccc([N+](=O)[O-])cc3cc21	–	–	–	–	–	8.3
COc1ccccc1CNC(=O)c1cccc(S(=O)(=O)N2CCN(c3ccc(F)cc3)CC2)c1	–	–	–	–	–	–
COc1ccc(C(O)P(=O)(OCc2ccccc2)c2ccc(N(C)C)cc2)cc1 (centres undefined)	–	–	–	–	–	–
CCOc1ccc(C(C)NC(=O)C2CCC2)cc1 (centres undefined)	–	–	–	–	–	–
Cc1ccc(-n2nnc3c(=O)oc4ccccc4c32)cc1	–	–	–	–	46	–
C[C@@H](C[C@@H](O)[C@H](O)C(C)(C)O)[C@@H]1CC[C@]2(C)C3=CC[C@H]4C(C)(C)C(=O)CC[C@]4(C)[C@H]3CC[C@@]12C	–	–	–	–	–	9.4
Cc1cc(O)c2c(c1O)C(=O)[C@]13C(=C2O)C(=O)[C@@H]2[C@@H](O)[C@H]1[C@@H]1[C@H](O)[C@H]3C(=O)C3=C(O)c4c(O)cc(C)c(O)c4C(=O)[C@]312	·	·	·	101	–	–
CCCc1c(NC(=O)Nc2ccc(Cl)cc2Cl)cnn1-c1ccccc1	–	–	–	–	–	9.2
Cc1cccc(Cn2cc(SCC(=O)Nc3nccs3)c3ccccc32)c1	–	–	–	–	–	8.7
O=C(N/N=C\c1cn[nH]c1-c1ccc(Cl)cc1)c1cccs1	–	–	–	–	–	8.8
SMILES	NR2E3 ag-1	NR1D1 modulator	PG9 binder	NR2E3 ag-2	MC4R antagonist	MC4R barr agon
CN1CCN(c2ccc(NC(=O)c3ccc(-c4ccc(Br)cc4)o3)cc2)CC1	–	–	–	–	–	10.9
COc1ccccc1N(CC(=O)Nc1ccccc1C(=O)NCC(C)C)S(C)(=O)=O	–	–	–	–	–	–
O=C(N/N=C/c1ccc(Cl)cc1Cl)Nc1ccccc1	–	–	–	–	–	16
Nc1nc(CCl)nc(Nc2ccc3ccccc3c2)n1	·	–	–	–	–	15
CCOC(=O)c1c(C)nc2sc3c(=O)n(-c4ccc(C(C)=O)cc4)nnc3c2c1-c1ccc(OC)cc1	–	–	–	–	–	–
Cc1cc2c(cc1C)NC(=O)CC(C(F)(F)C(F)(F)C(F)(F)F)=N2	–	–	–	–	–	8.7
O=S(=O)(Nc1nc(-c2sccc2Cl)cs1)c1cc(Cl)ccc1Cl	–	·	·	99	–	–
CC(C)CCn1cnc2c([nH]c3cccc(Cl)c32)c1=O	–	–	–	–	–	9.4
NC(=S)Nc1cccc(-c2n[nH]c(=S)o2)c1	–	–	–	–	–	–
CSc1ccccc1NC(=O)c1cc(-c2ccc3c(c2)OCO3)on1	–	–	–	–	–	12
COc1ccc(NC(=O)c2ccc(NC(=O)CN3CCN(c4ccc(O)cc4)CC3)cc2)cc1	·	–	–	–	–	–
NC(=O)c1ccc(N2CCN(c3ccccc3O)CC2)c([N+](=O)[O-])c1	–	–	–	–	–	–
Cc1cc2[nH]c3c4ccccc4nc(C)c3c2cc1C	·	–	–	–	–	24
Cc1nc(C(C)NC(=O)c2ccc(OC3CCN(Cc4ccccn4)CC3)cc2)c(C)s1 (centres undefined)	–	–	–	–	–	–
Cc1ncoc1C(=O)NC1CCCc2c1cnn2-c1ccc(C(C)(C)C)cc1 (centres undefined)	·	–	–	96.1	–	–
COC(=O)c1[nH]c2c(c1C)C(=O)CC(c1ccc(OC)cc1)C2 (centres undefined)	–	–	–	–	–	–
CC(C)n1c(SCC(=O)Nc2ccc3c(c2)OCO3)nc2c1c(=O)n(C)c(=O)n2C	–	–	–	–	–	–
CC(=O)Nc1ccccc1-c1nc2cc(C#N)c(C#N)cc2[nH]c1=O	–	–	–	–	–	–
O=C(O)c1cc2ccc3ccccc3c2oc1=O	–	–	–	–	–	–
CCC(=O)N1CCc2cc(S(=O)(=O)NC(C(=O)NCc3ccc(F)cc3)C(C)C)ccc21 (centres undefined)	–	–	–	–	–	–
O=[N+]([O-])c1cncc2[nH]cnc12	·	–	·	·	·	·
CCOC(=O)C1(CCCc2ccccc2)CCN(C2CCSCC2)CC1	·	–	–	–	–	9.2
CC(C)c1ccc(O)c(NC(=S)NC(=O)c2ccc3c(c2)OCO3)c1	–	–	–	–	–	11
O=S1(=O)CCOC[C@H](CC2CCCCC2)N1Cc1cccc(Cl)c1	–	–	–	–	–	–
O=C(OCC1COc2ccccc2O1)c1ccccc1F (centres undefined)	–	–	–	–	–	–
O=C(Nc1ccccc1)c1ccccc1C(=O)N1CCCCC1	–	–	–	–	–	–
Cc1ccc(C)c(OCCC(=O)OCC(=O)Nc2ccc(Cl)cn2)c1	–	–	–	–	–	9.5
CCC(CO)N=CC1=C(O)CC(c2ccccc2)CC1=O (centres undefined)	–	–	–	–	–	–

Compound activity deposited in PubChem BioAssay by several laboratories.
